In ChEMBL document CHEMBL2331506, “Design, synthesis, antiviral and cytostatic evaluation of novel isoxazolidine nucleotide analogues with a carbamoyl linker” (Bioorg Med Chem, 2013):
The source made the active and inactive calls. How the calls were made is not given here.

Experiments:
[1] = test system: Vesicular stomatitis virus; assay: Antiviral activity against Vesicular stomatitis virus infected in human HeLa cells assessed as reduction of virus-induced cytopathogenicity at 250 uM; type: functional, organism-based
Outline: (§1)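 Confluent cell monolayers were infected with 100 CCID50 of virus while exposed to varying compound concentrations. Cytopathicity was scored once it was complete in untreated infected controls. EC50 was taken as the concentration that reduced virus-induced cytopathogenicity by 50%.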

[2] = test system: Human immunodeficiency virus 1; assay: Antiviral activity against Human immunodeficiency virus 1 3B infected in human CEM cells assessed as reduction of virus-induced giant cell formation at 250 uM after 4 to 5 days; type: functional, organism-based; details: CCRF-CEM
Outline: (§2)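 CEM cells at 3 × 10^5 cells/mL were infected with HIV at 100 CCID50 per mL in the presence of compound dilutions. They were held 4–5 days at 37 °C in humidified CO2. Syncytium (giant cell) formation was scored microscopically, and EC50 was taken as the concentration inhibiting giant cell formation by 50%.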

[3] = test system: Human immunodeficiency virus 2; assay: Antiviral activity against Human immunodeficiency virus 2 ROD infected in human CEM cells assessed as reduction of virus-induced giant cell formation at 250 uM after 4 to 5 days; type: functional, organism-based; details: CCRF-CEM; outline: as §2
[4] = test system: Mammalian orthoreovirus 1; assay: Antiviral activity against Reovirus 1 infected in african green monkey Vero cells assessed as reduction of virus-induced cytopathogenicity at 250 uM; type: functional, organism-based
Outline: (§3)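 Confluent monolayers (HEL fibroblasts, Vero, or HeLa cells as listed) were infected with 100 CCID50 of virus in the presence of varying compound concentrations. Virus-induced cytopathicity or plaque formation was scored once cytopathicity was complete in untreated infected controls. EC50 was taken as the concentration reducing cytopathogenicity or plaque formation by 50%.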

Punta Toro virus = assay: Antiviral activity against Punta Toro virus infected in african green monkey Vero cells assessed as reduction of virus-induced cytopathogenicity at 250 uM; type: functional, organism-based; outline: as §3
Coxsackievirus B4 = assay: Antiviral activity against Coxsackievirus B4 infected in african green monkey Vero cells assessed as reduction of virus-induced cytopathogenicity at 250 uM; type: functional, organism-based; outline: as §3
Human alphaherpesvirus 1 [5] = assay: Antiviral activity against Herpes simplex virus 1 KOS infected in human HEL cells assessed as reduction of virus-induced cytopathogenicity at 250 uM; type: functional, organism-based; outline: as §3
Human alphaherpesvirus 1 [6] = assay: Antiviral activity against thymidine kinase-deficient, ACV-resistant Herpes simplex virus 1 KOS infected in human HEL cells assessed as reduction of virus-induced cytopathogenicity at 250 uM; type: functional, organism-based; outline: as §1
[7] = Cytotoxicity against cat CRFK cells assessed as alteration of cell morphology up to 100 uM by microscopic analysis; type: cell-based, Felis catus
Outline: (§4)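 Uninfected host-cell cultures were exposed to compound and examined by microscopy. Cytotoxicity was expressed as the minimum cytotoxic concentration (MCC) causing a microscopically detectable alteration of normal cell morphology.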

Felid alphaherpesvirus 1 = assay: Antiviral activity against Feline herpes virus infected in cat CRFK cells assessed as reduction of virus-induced cytopathogenicity at 250 uM; type: functional, organism-based
Human alphaherpesvirus 2 = assay: Antiviral activity against Herpes simplex virus 2 G infected in human HEL cells assessed as reduction of virus-induced cytopathogenicity at 250 uM; type: functional, organism-based; details: strain G; outline: as §3
Feline coronavirus = assay: Antiviral activity against Feline coronavirus infected in cat CRFK cells assessed as reduction of virus-induced cytopathogenicity at 250 uM; type: functional, organism-based
Vero = assay: Cytotoxicity against african green monkey Vero cells assessed as alteration of cell morphology up to 100 uM by microscopic analysis; type: cell-based; details: chlorocebus sabaeus; outline: as §4
Influenza B virus = assay: Antiviral activity against Influenza B virus infected in dog MDCK cells assessed as reduction of virus-induced cytopathogenicity at 250 uM; type: functional, organism-based; outline: as §1
Sindbis virus = assay: Antiviral activity against Sindbis virus infected in african green monkey Vero cells assessed as reduction of virus-induced cytopathogenicity at 250 uM; type: functional, organism-based; outline: as §3
MDCK = assay: Cytotoxicity against dog MDCK cells assessed as alteration of cell morphology up to 100 uM by microscopic analysis; type: cell-based, Canis lupus familiaris; outline: as §4
HeLa = assay: Cytotoxicity against human HeLa cells assessed as alteration of cell morphology up to 100 uM by microscopic analysis; type: cell-based; outline: as §4
[8] = test system: Vesicular stomatitis virus; assay: Antiviral activity against Vesicular stomatitis virus infected in human HEL cells assessed as reduction of virus-induced cytopathogenicity at 250 uM; type: functional, organism-based; outline: as §1
Influenza A virus [9] = assay: Antiviral activity against Influenza A virus H1N1 infected in dog MDCK cells assessed as reduction of virus-induced cytopathogenicity at 250 uM; type: functional, organism-based; outline: as §1
Influenza A virus [10] = assay: Antiviral activity against Influenza A virus H3N2 infected in dog MDCK cells assessed as reduction of virus-induced cytopathogenicity at 250 uM; type: functional, organism-based; outline: as §1
Human respirovirus 3 = assay: Antiviral activity against Parainfluenza virus 3 infected in african green monkey Vero cells assessed as reduction of virus-induced cytopathogenicity at 250 uM; type: functional, organism-based; outline: as §3
[11] = test system: Respiratory syncytial virus; assay: Antiviral activity against Respiratory syncytial virus long infected in human HeLa cells assessed as reduction of virus-induced cytopathogenicity at 250 uM; type: functional, organism-based; outline: as §3
HEL = assay: Cytotoxicity against human HEL cells assessed as alteration of cell morphology up to 100 uM by microscopic analysis; type: cell-based; outline: as §4

Compound	inhibition [1]	inhibition [2]	inhibition [3]	inhibition [4]	inhibition (Punta Toro virus)	inhibition (Coxsackievirus B4)	inhibition (Human alphaherpesvirus 1 [5])	inhibition (Human alphaherpesvirus 1 [6])	Activity [7]	inhibition (Felid alphaherpesvirus 1)	inhibition (Human alphaherpesvirus 2)	inhibition (Feline coronavirus)	Activity (Vero)	inhibition (Influenza B virus)	inhibition (Sindbis virus)	Activity (MDCK)	Activity (HeLa)	inhibition [8]	inhibition (Influenza A virus [9])	inhibition (Influenza A virus [10])	also measured
CCOP(=O)(OCC)[C@@H]1C[C@H](C(=O)Nc2cccc(Cl)c2)ON1C (mixture of isomers)	inactive	inactive	inactive	inactive	inactive	inactive	inactive	inactive	Non-toxic	inactive	inactive	inactive	Non-toxic	inactive	inactive	Non-toxic	Non-toxic	inactive	inactive	inactive	inhibition (Human respirovirus 3): inactive; inhibition [11]: inactive; Activity (HEL): Non-toxic
CCOP(=O)(OCC)[C@@H]1C[C@H](C(=O)Nc2ccc(Br)cc2)ON1C (mixture of isomers)	inactive	inactive	inactive	inactive	inactive	inactive	inactive	inactive	Non-toxic	inactive	inactive	inactive	Non-toxic	inactive	inactive	Non-toxic	Non-toxic	inactive	inactive	inactive	inhibition (Human respirovirus 3): inactive; inhibition [11]: inactive; Activity (HEL): Non-toxic
CCOP(=O)(OCC)[C@H]1C[C@H](C(=O)Nc2cccc(Cl)c2)ON1C (mixture of isomers)	inactive	inactive	inactive	inactive	inactive	inactive	inactive	inactive	Non-toxic	inactive	inactive	inactive	Non-toxic	inactive	inactive	Non-toxic	Non-toxic	inactive	inactive	inactive	inhibition (Human respirovirus 3): inactive; inhibition [11]: inactive; Activity (HEL): Non-toxic
CCOP(=O)(OCC)[C@H]1C[C@H](C(=O)Nc2cccc([N+](=O)[O-])c2)ON1C (mixture of isomers)	inactive	inactive	inactive	inactive	inactive	inactive	inactive	inactive	Non-toxic	inactive	inactive	inactive	Non-toxic	inactive	inactive	Non-toxic	Non-toxic	inactive	inactive	inactive	inhibition (Human respirovirus 3): inactive; inhibition [11]: inactive; Activity (HEL): Non-toxic
CCOP(=O)(OCC)[C@@H]1C[C@H](C(=O)Nc2cccc([N+](=O)[O-])c2)ON1C (mixture of isomers)	inactive	inactive	inactive	inactive	inactive	inactive	inactive	inactive	Non-toxic	inactive	inactive	inactive	Non-toxic	inactive	inactive	Non-toxic	Non-toxic	inactive	inactive	inactive	inhibition (Human respirovirus 3): inactive; inhibition [11]: inactive; Activity (HEL): Non-toxic
CCOP(=O)(OCC)[C@H]1C[C@H](C(=O)Nc2ccc([N+](=O)[O-])cc2)ON1C (mixture of isomers)	inactive	inactive	inactive	inactive	inactive	inactive	inactive	inactive	Non-toxic	inactive	inactive	inactive	Non-toxic	inactive	inactive	Non-toxic	Non-toxic	inactive	inactive	inactive	inhibition (Human respirovirus 3): inactive; inhibition [11]: inactive; Activity (HEL): Non-toxic
CCOP(=O)(OCC)[C@@H]1C[C@H](C(=O)Nc2ccc(C#N)cc2)ON1C (mixture of isomers)	inactive	inactive	inactive	inactive	inactive	inactive	inactive	inactive	Non-toxic	inactive	inactive	inactive	Non-toxic	inactive	inactive	Non-toxic	Non-toxic	inactive	inactive	inactive	inhibition (Human respirovirus 3): inactive; inhibition [11]: inactive; Activity (HEL): Non-toxic
CCOP(=O)(OCC)[C@H]1C[C@H](C(=O)Nc2ccccc2C(C)=O)ON1C (mixture of isomers)	inactive	inactive	inactive	inactive	inactive	inactive	inactive	inactive	Non-toxic	inactive	inactive	inactive	Non-toxic	inactive	inactive	Non-toxic	Non-toxic	inactive	inactive	inactive	inhibition (Human respirovirus 3): inactive; inhibition [11]: inactive; Activity (HEL): Non-toxic
